Results: ChEMBL document CHEMBL4196102, “Yeast Chemogenomic Profiling Reveals Iron Chelation To Be the Principle Cell Inhibitory Mode of Action of Gossypol” (J Med Chem, 2018)
The source made the active and inactive calls. The calls are words filed in the database; no cut-off is given here.

How the values were obtained:
Assay type in all cases: functional, organism-based
Saccharomyces cerevisiae [1] = test: Growth inhibition of Saccharomyces cerevisiae harboring FET3 deletion mutant at 400 uM measured for 11 hrs by HOP assay
In short: (§1)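 Pooled homozygous (HOP) or heterozygous (HIP) deletion collections were profiled at 400 µM in two independent experiments, with strain sensitivity read from barcode abundance. Hits were retested as individual log-phase strains in YPD with serial compound dilutions, start OD600 0.01 and 2% DMSO. OD600 was read at 11 h and fitted by logistic regression against HO/YDL227C as wild-type reference.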

Saccharomyces cerevisiae [2] = test: Growth inhibition of Saccharomyces cerevisiae harboring GRX6 deletion mutant at 400 uM measured for 11 hrs by HOP assay; in short: as §1
Saccharomyces cerevisiae [3] = test: Growth inhibition of Saccharomyces cerevisiae harboring PIB2 deletion mutant at 400 uM measured for 11 hrs by HIP assay; in short: as §1
Saccharomyces cerevisiae [4] = test: Growth inhibition of Saccharomyces cerevisiae harboring CCC2 deletion mutant at 400 uM measured for 11 hrs by HOP assay; in short: as §1
Saccharomyces cerevisiae [5] = test: Growth inhibition of Saccharomyces cerevisiae harboring GEF1 deletion mutant at 400 uM measured for 11 hrs by HOP assay; in short: as §1
Saccharomyces cerevisiae [6] = test: Growth inhibition of wild type Saccharomyces cerevisiae BY4743 at 500 uM measured for 15 hrs in presence of Fe2+
Saccharomyces cerevisiae [7] = test: Growth inhibition of Saccharomyces cerevisiae harboring FTR1 deletion mutant at 400 uM measured for 11 hrs by HOP assay; in short: as §1
Saccharomyces cerevisiae [8] = test: Growth inhibition of wild type Saccharomyces cerevisiae BY4743 at 100 uM measured for 15 hrs in presence of Fe2+

SMILES	growth inhibition (GI) (Saccharomyces cerevisiae [1])	growth inhibition (GI) (Saccharomyces cerevisiae [2])	growth inhibition (GI) (Saccharomyces cerevisiae [3])	growth inhibition (GI) (Saccharomyces cerevisiae [4])	growth inhibition (GI) (Saccharomyces cerevisiae [5])	growth inhibition (GI) (Saccharomyces cerevisiae [6])	growth inhibition (GI) (Saccharomyces cerevisiae [7])	growth inhibition (GI) (Saccharomyces cerevisiae [8])
Cc1cc2c(C(C)C)c(O)c(O)c(C=O)c2c(O)c1-c1c(C)cc2c(C(C)C)c(O)c(O)c(C=O)c2c1O	Active	Active	inactive	Active	Active	inactive	Active	
O=C(O)c1ccc(-n2nc(-c3ccccc3O)nc2-c2ccccc2O)cc1	Active				inactive			inactive
